The results in this text go back to ChEMBL document CHEMBL2434864, “Synthesis and biological evaluation of phenyl substituted polyoxygenated xanthone derivatives as anti-hepatoma agents” (Eur J Med Chem, 2013).

The subject of assay [1] is QGY-7703. Kind of assay: Induction of apoptosis in human QGY7703 cells assessed as early apoptotic cells at 30 uM after 48 hrs by Annexin V-FITC/propidium iodide staining-based flow cytometric analysis (reference value: 2.63%). It is filed as functional. The method in brief:
(§1)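 QGY-7703 cells were seeded at 5×10^5 cells/mL for 24 h, then given 3.75, 7.5, 15 or 30 μM, or DMSO control, for 48 h. Floating and trypsinized adherent cells were pooled, washed twice in cold PBS and resuspended in binding buffer. They were stained with annexin V-FITC/PI for 15 min at room temperature in the dark and analysed by flow cytometry. Mean ± SD of three independent experiments.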

The nature of assay [2]: Cytotoxicity against human QSG7701 cells after 48 hrs by CCK-8 assay. As to conditions: QSG7701, 48 h. The class given is cell-based. Put shortly: (§2)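 Cells grown at 37 °C, 5% CO2 in medium with 10% FBS and penicillin/streptomycin: HepG-2 in MEM; QGY-7703, SMMC-7721 and QSG-7701 in 1640 medium. Seeded at 2×10^5 cells/well for 24 h, then exposed to varying compound concentrations or 1% DMSO vehicle for 48 h. CCK-8 added for 3 h more, absorbance read at 450 nm.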
A general note: Formazan colour is commonly taken as a measure of viable cells.

The test system of assay [3] is SMMC-7721. Kind of assay: Cytotoxicity against human SMMC7721 cells after 48 hrs by CCK-8 assay. It is filed as functional, cell-based. As to conditions: SMMC-7721, 48 h. Put shortly: as §2
Assay [4] deals with HepG2. Kind of assay: Cytotoxicity against human HepG2 cells after 48 hrs by CCK-8 assay. It is filed as functional, cell-based. Particulars: HepG2, 48 h. The method in brief:
as §2

Assay [5] deals with QGY-7703. In words: Induction of apoptosis in human QGY7703 cells assessed as late apoptotic cells at 30 uM after 48 hrs by Annexin V-FITC/propidium iodide staining-based flow cytometric analysis (reference value: 4.25%). It is filed as functional. Put shortly: as §1
(In flow cytometry, cells or beads pass a laser one at a time.)

For assay [6], the system named is QGY-7703. In words: Induction of apoptosis in human QGY7703 cells assessed as early apoptotic cells at 3.75 uM after 48 hrs by Annexin V-FITC/propidium iodide staining-based flow cytometric analysis (reference value: 2.63%). The class given is functional. The method in brief:
as §1

The nature of assay [7]: Growth inhibition of human QGY7703 cells at 10 uM after 48 hrs by CCK-8 assay relative to control. It is filed as functional. Particulars: QGY-7703, 48 h, read-out: GI. The method in brief:
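QGY-7703 cells were kept in 1640 medium with 10% FBS and penicillin/streptomycin at 37 °C, 5% CO2, then seeded at 2×10^5 cells/well for 24 h. They were treated once at 10 μM for 48 h, followed by CCK-8 for 3 h and A450. Values are percentage inhibition relative to untreated control cells.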

For assay [8], the system named is QGY-7703. Kind of assay: Induction of apoptosis in human QGY7703 cells assessed as late apoptotic cells at 7.5 uM after 48 hrs by Annexin V-FITC/propidium iodide staining-based flow cytometric analysis (reference value: 4.25%). It is filed as functional. Put shortly: as §1
Assay [9] concerns QGY-7703. Kind of assay: Induction of apoptosis in human QGY7703 cells assessed as early apoptotic cells at 7.5 uM after 48 hrs by Annexin V-FITC/propidium iodide staining-based flow cytometric analysis (reference value: 2.63%). It is filed as functional. The method in brief:
as §1

Assay [10] in a line: Cytotoxicity against human QGY7703 cells after 48 hrs by CCK-8 assay. The class given is functional, cell-based. As to conditions: QGY-7703, 48 h. The method in brief:
as §2

Assay [11] concerns QGY-7703. In words: Induction of apoptosis in human QGY7703 cells assessed as early apoptotic cells at 15 uM after 48 hrs by Annexin V-FITC/propidium iodide staining-based flow cytometric analysis (reference value: 2.63%). The class given is functional. Put shortly: as §1
In assay [12] the test system is QGY-7703. Kind of assay: Induction of apoptosis in human QGY7703 cells assessed as late apoptotic cells at 15 uM after 48 hrs by Annexin V-FITC/propidium iodide staining-based flow cytometric analysis (reference value: 4.25%). The class given is functional. Put shortly: as §1
Assay [13] concerns QGY-7703. Kind of assay: Induction of apoptosis in human QGY7703 cells assessed as late apoptotic cells at 3.75 uM after 48 hrs by Annexin V-FITC/propidium iodide staining-based flow cytometric analysis (reference value: 4.25%). It is filed as functional. The method in brief: as §1

In general, IC50 refers to the concentration needed to halve the response being measured. Low readings indicate inhibition by little substance, high ones a need for much substance. Consider `COc1ccc2c(=O)c3c(OC)cc(OC)c(-c4ccccc4)c3oc2c1OC`, for which the Activity in [1] is 15.81%; in assay [5], 23.27%; in assay [6], 2.61%; in assay [8] it was 12.12%; in assay [9], 8.63%; in [11], 10.58%. Moreover, the Activity was determined as 18.82% in assay [12] and 4.6% in [13]. For the same molecule, the IC50 in assay [2] is more than 100 µM; in assay [3] it was 7.5 µM; in assay [4], 19.2 µM; in [10], 6.27 µM. Further, the inhibition of growth at 10 µM in assay [7] came out at 66.5%.

Regarding `O=c1[nH]cc(F)c(=O)[nH]1` [FLUOROURACIL], the IC50 worked out at 0.6 µM in [2], 14.6 µM in assay [3], 12.5 µM in [4] and 15.7 µM in assay [10].

With `COc1ccc2c(=O)c3c(OC)cc(OC)c(-c4cc(C)ccc4C)c3oc2c1OC`, the IC50 in assay [2] was 90.7 µM; in [3] it was 17 µM; in [4], 28.6 µM; in assay [10] it was 24.6 µM. The inhibition of growth at 10 µM in assay [7] is 54.3%.

With `COc1ccc2c(=O)c3c(OC)cc(OC)c(-c4ccc(S(C)(=O)=O)cc4)c3oc2c1OC`, the inhibition of growth at 10 µM in assay [7] was 1.59%.

For the molecule `COc1ccc2c(=O)c3c(OC)cc(OC)c(-c4cccc(C(F)(F)F)c4)c3oc2c1OC`, the inhibition of growth at 10 µM in assay [7] stood at 30%.

Turning to `COc1ccc2c(=O)c3c(OC)cc(OC)c(-c4cc(F)cc(F)c4)c3oc2c1OC`, the inhibition of growth at 10 µM in [7] came out at 11.2%.

With `COc1ccc2c(=O)c3c(OC)cc(OC)c(-c4ccc(F)c(F)c4)c3oc2c1OC`, the inhibition of growth at 10 µM in [7] was 5.85%.

For the molecule `COc1ccc2c(=O)c3c(OC)cc(OC)c(-c4cccc(F)c4)c3oc2c1OC`, in assay [7], the inhibition of growth at 10 µM amounted to 35.2%.

For `COc1ccc2c(=O)c3c(OC)cc(OC)c(-c4ccc(C(F)(F)F)cc4)c3oc2c1OC`, in assay [7], the inhibition of growth at 10 µM worked out at 5.23%.

In the case of `COc1ccc2c(=O)c3c(OC)cc(OC)c(-c4ccccc4OC(F)(F)F)c3oc2c1OC`, the inhibition of growth at 10 µM in [7] turned out to be 33%.

`COc1cc(OC)cc(-c2c(OC)cc(OC)c3c(=O)c4ccc(OC)c(OC)c4oc23)c1`: the IC50 worked out at 33.1 µM in assay [2], 31.5 µM in assay [3], 45 µM in assay [4] and 31.9 µM in assay [10]. Moreover, the inhibition of growth at 10 µM in assay [7] stood at 58%.

On to `COc1ccc2c(=O)c3c(OC)cc(OC)c(-c4cccnc4)c3oc2c1OC`, for which the inhibition of growth at 10 µM in assay [7] worked out at 18%.

For the molecule `COc1ccc2c(=O)c3c(OC)cc(OC)c(-c4ccc(F)cc4)c3oc2c1OC`, the inhibition of growth at 10 µM in assay [7] amounted to 13.9%.

On to `COc1ccc2c(=O)c3c(OC)cc(OC)c(-c4ccc(C=O)cc4)c3oc2c1OC`, for which the inhibition of growth at 10 µM in assay [7] came out at 19.7%.

As for `COc1ccc2c(=O)c3c(OC)cc(OC)c(-c4ccc(C#N)cc4)c3oc2c1OC`, the inhibition of growth at 10 µM in assay [7] is -1.84%.

Regarding `COc1ccc2c(=O)c3c(OC)cc(OC)c(-c4cc(F)ccc4F)c3oc2c1OC`, the inhibition of growth at 10 µM in assay [7] was 17.4%.

`CCc1ccc(-c2c(OC)cc(OC)c3c(=O)c4ccc(OC)c(OC)c4oc23)cc1`: the IC50 in [2] came out at 69.2 µM; in assay [3], 16.4 µM; in assay [4], 28 µM; in [10], 22.6 µM. Moreover, the inhibition of growth at 10 µM in assay [7] is 77.1%.

Take `COc1ccc2c(=O)c3c(OC)cc(OC)c(-c4ccc(C(C)=O)cc4)c3oc2c1OC`: the inhibition of growth at 10 µM in assay [7] worked out at 13.2%.

`COC(=O)c1ccc(-c2c(OC)cc(OC)c3c(=O)c4ccc(OC)c(OC)c4oc23)cc1`: the inhibition of growth at 10 µM in assay [7] was -5.48%.

As to `COc1ccc2c(=O)c3c(OC)cc(OC)c(-c4ccc(C)cc4)c3oc2c1OC`, the IC50 in assay [2] turned out to be 66.3 µM; in assay [3], 3.15 µM; in assay [4], 24.6 µM; in assay [10] it was 14.1 µM. Also, in [7], the inhibition of growth at 10 µM was 68.1%.

Consider `COc1ccc2c(=O)c3c(OC)cc(OC)c(-c4cccc(C)c4)c3oc2c1OC`, for which the IC50 in assay [2] is more than 100 µM; in assay [3], 14.8 µM; in [4] it was 5 µM; in [10] it was 13.3 µM. In [7], the inhibition of growth at 10 µM was 51.4%.

Turning to `COc1cc(OC)c2c(=O)c3ccc(OC)c(OC)c3oc2c1`, the inhibition of growth at 10 µM in assay [7] came out at 14.1%.

As for `COc1cccc(-c2c(OC)cc(OC)c3c(=O)c4ccc(OC)c(OC)c4oc23)c1`, the IC50 in assay [2] stood at 48.1 µM; in [3] it was 10.6 µM; in [4] it was 28.7 µM; in assay [10], 11.9 µM. Besides, in assay [7], the inhibition of growth at 10 µM was determined as 55.2%.

Consider `COc1ccc2c(=O)c3c(OC)cc(OC)c(-c4ccc(C(C)(C)C)cc4)c3oc2c1OC`, for which the IC50 in assay [2] was more than 100 µM; in [3], 18.2 µM; in assay [4] it was 39.2 µM; in assay [10], 33.1 µM. The inhibition of growth at 10 µM in [7] worked out at 56.3%.

Regarding `COc1ccc2c(=O)c3c(OC)cc(OC)c(-c4ccccc4F)c3oc2c1OC`, the IC50 in assay [2] was found to be 20.7 µM; in [3] it was 26.8 µM; in assay [4] it was 48.9 µM; in assay [10], 39.6 µM. For the same molecule, the inhibition of growth at 10 µM in [7] amounted to 52.4%.

As for `COc1ccc2c(=O)c3c(OC)cc(OC)c(-c4cccc(C=O)c4)c3oc2c1OC`, the inhibition of growth at 10 µM in assay [7] is 13%.

With `COc1ccc2c(=O)c3c(OC)cc(OC)c(-c4ccc(OC(F)(F)F)cc4)c3oc2c1OC`, the inhibition of growth at 10 µM in assay [7] is 0.53%.

Turning to `COc1ccc2c(=O)c3c(OC)cc(OC)c(-c4ccc(C(C)C)cc4)c3oc2c1OC`, the IC50 in [2] was more than 100 µM; in assay [3] it was 20.1 µM; in assay [4] it was 32.5 µM; in assay [10], 26.1 µM. Besides, the inhibition of growth at 10 µM in assay [7] worked out at 52.7%.

Regarding `COc1ccc2c(=O)c3c(OC)cc(OC)c(-c4cc(C(F)(F)F)cc(C(F)(F)F)c4)c3oc2c1OC`, the inhibition of growth at 10 µM in assay [7] came to 14.2%.

Turning to `COc1ccc2c(=O)c3c(OC)cc(OC)c(-c4cccc(C#N)c4)c3oc2c1OC`, the inhibition of growth at 10 µM in [7] is -4.17%.
